Experimental data gathered from unrelated publications.
Compare with care: the assays were run in different laboratories.
Target: Mitotic checkpoint serine/threonine-protein kinase BUB1 (BUB1, Homo sapiens, UniProt O43683)

Compound	effect on	technique	tested at	remaining binding
CN(C)CC#Cc1ccc(OCCCc2sc(N3CCc4cccc(C(=O)Nc5nc6ccccc6s5)c4C3)nc2C(=O)O)c(F)c1	cell-free assay	competition with immobilised ligand	1 µM	81%
CN(C)c1ncc(F)c(-c2cnn3ncccc23)n1	binding		1 µM	100%
C=CC(=O)N1CCC(C(=O)NCC(=O)N2CCN(c3nc(-c4cnc(N)nc4C(F)F)nc(N4CCOCC4)n3)CC2)CC1	binding	competition with immobilised ligand	1 µM	77%
O=C(NCC1CCOCC1)c1n[nH]cc1NC(=O)c1c(F)cccc1F	binding	competition with immobilised ligand	1 µM	71%
CN(CCCC(F)(F)F)c1nccc(-c2cnn3ncccc23)n1	binding		1 µM	91%
O=C(N1CCS(=O)(=O)CC1)N1C[C@H](c2ccc(OC(F)(F)F)cc2)C[C@H](c2nc(C3CC3)no2)C1	cell-free assay	competition with immobilised ligand	1 µM	100%
CNC(=O)[C@@H]1CC[C@@H](n2c(-c3ccc4cnccc4c3)nc3ccc(C(=O)NCc4cccc(C(N)=O)c4)cc32)C1	binding	competition with immobilised ligand	1 µM	100%
F[C@@H]1CCN(c2nccc(-c3cnn4ncccc34)n2)C1	binding		1 µM	72%
CCOCCn1cc(C(=O)Nc2ccc(-n3nc(-c4cccnc4)cc3C(F)(F)F)cn2)ccc1=O	cell-free assay	competition with immobilised ligand	1 µM	79%
C[C@H]1CCN(c2nccc(-c3cnn4ncccc34)n2)C1	binding		1 µM	52%
CCc1ccccc1C(=O)Nc1n[nH]c2c(C)c(F)c(C3C(C#N)=C(C)N(C)C(C)=C3C#N)cc12	cell-free assay	competition with immobilised ligand	1 µM	100%
FC(F)(F)Oc1cccc(-c2cnc3ccc(-c4ccncc4)nn23)c1	cell-free assay	competition with immobilised ligand	5 µM	13%
CN(C)c1nccc(-c2cnn3ncccc23)n1	binding		1 µM	74%
C[C@@H](c1ccc(-n2cnc3c(N)ncnc32)cc1)N1CCc2nn(C)c(Cc3ccccc3)c2C1=O	binding	competition with immobilised ligand	0.1 µM	91%
N[C@H]1CCN(c2nccc(-c3cnn4ncccc34)n2)C1	binding		1 µM	97%
COc1cc(-c2cn(C3CCc4c(F)cccc4N(CC(F)(F)F)C3=O)nn2)ccc1-n1cnc(C)c1 (stereo not shown)	cell-free assay	competition with immobilised ligand	1 µM	100%
O=C(c1ccc(Nc2ncc(Cl)c(-c3ccc(Cl)s3)n2)cc1)N1CCC(N2CCCC2)CC1	binding	competition with immobilised ligand	1 µM	65%
C[C@@H]1CN(c2cc(-c3n[nH]c4ccc(OC5(C)CC5)cc34)ncn2)C[C@H](C)O1	cell-free assay	competition with immobilised ligand	0.1 µM	84%
O=C(c1ccc(Nc2ncc(Cl)c(-c3cc4ccccc4s3)n2)cc1)N1CCC(N2CCCC2)CC1	binding	competition with immobilised ligand	1 µM	53%
COc1ncc2cc3ccccc3nc2c1C#N	cell-free assay	competition with immobilised ligand	5 µM	92%
O=C(NCCCN1CCOCC1)c1ccc(Nc2ncc(Cl)c(-c3ccc(Cl)s3)n2)cc1	binding	competition with immobilised ligand	1 µM	80%
CC(=O)C1=C(C)N(c2cccc(C(F)(F)F)c2)C(=O)N[C@@H]1c1ccc(C#N)nc1	cell-free assay	competition with immobilised ligand	1 µM	100%
